Laboratory results reported in article PMC2843818 (Bioorganic & medicinal chemistry letters, 2010).

Legend:
human S1P3 = human S1P3 (Homo sapiens, UniProt Q99500); assay: Calcium mobilization Gi assay, S1P3; format: cell-based; conditions: for EC50 S1P3: calcium mobilization Gi assay, whole cell
hS1P1 [1] = biological target: T1, hS1P1 (Homo sapiens, UniProt P21453); assay: Calcium mobilization Gi assay, S1P1; format: cell-based; conditions: for EC50 S1P1: calcium mobilization Gi assay, whole cell
T1 sequence (P21453 whole entry): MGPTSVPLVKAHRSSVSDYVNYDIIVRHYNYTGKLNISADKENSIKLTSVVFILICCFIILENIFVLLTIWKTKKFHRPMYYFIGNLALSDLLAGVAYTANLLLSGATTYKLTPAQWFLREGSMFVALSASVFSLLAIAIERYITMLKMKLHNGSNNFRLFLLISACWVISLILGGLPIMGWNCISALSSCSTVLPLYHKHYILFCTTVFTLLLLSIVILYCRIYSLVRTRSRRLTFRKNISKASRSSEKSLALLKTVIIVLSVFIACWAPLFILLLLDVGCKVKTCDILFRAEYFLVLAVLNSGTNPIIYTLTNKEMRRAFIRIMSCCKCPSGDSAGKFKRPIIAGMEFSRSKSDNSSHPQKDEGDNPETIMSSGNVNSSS

lymphopenia = assay: Mouse lymphopenia; format: in vivo; conditions: for duration of sustained lymphopenia: mouse PK/PD study
Summary of the method: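 Mouse PK/PD study with single doses of test compound at 1 or 2 mg/kg. Lymphopenia was followed over time to find how long it lasted. Pharmacokinetics were measured in parallel: oral bioavailability, half-life, clearance, volume, and percent in vivo phosphorylation.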

hS1P1 [2] = biological target: T1, hS1P1; assay: Calcium mobilization Gq assay, S1P1; format: cell-based; conditions: for EC50 S1P1: calcium mobilization Gq assay, whole cell

Chain of human S1P3 (Q99500 whole entry): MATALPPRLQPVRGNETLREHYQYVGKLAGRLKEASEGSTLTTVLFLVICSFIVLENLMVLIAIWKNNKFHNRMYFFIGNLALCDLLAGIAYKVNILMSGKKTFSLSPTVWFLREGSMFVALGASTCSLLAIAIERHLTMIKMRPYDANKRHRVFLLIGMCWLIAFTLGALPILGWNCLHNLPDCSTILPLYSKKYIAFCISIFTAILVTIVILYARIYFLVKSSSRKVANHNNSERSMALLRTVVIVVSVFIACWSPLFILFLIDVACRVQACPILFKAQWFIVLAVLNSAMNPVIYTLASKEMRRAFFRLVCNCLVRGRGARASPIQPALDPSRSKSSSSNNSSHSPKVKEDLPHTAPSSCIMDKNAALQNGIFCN

SMILES: CCCCCCCCc1ccc2c(c1)CC[C@@H](C(N)(CO)COP(=O)(O)O)C2 (single isomer, unassigned) [(2’R)-3-P isomer 2]
- EC50 S1P3 (human S1P3): not active

SMILES: CCCCCCCCc1ccc2c(c1)CC[C@@H](C(N)(CO)COP(=O)(O)O)C2 (single isomer, unassigned) [(2’R)-3-P isomer 1]
- fold less potent at S1P1 than (S)-FTY720-P (hS1P1 [1]; Gi assay): 6 fold
- fold less potent at S1P3 than (S)-FTY720-P (human S1P3; Gi assay): 2 fold

SMILES: CCCCCCCCc1ccc2c(c1)CC[C@@H]([C@](C)(N)COP(=O)(O)O)C2 [(2S, 2’R)-6]
- S1P1/S1P3 selectivity (hS1P1 [1]; Gi assay): great S1P1/S1P3 selectivity
- EC50 S1P1 (hS1P1 [1]): significantly less active
- EC50 S1P3 (human S1P3): no activity

SMILES: CCCCCCCCc1ccc2c(c1)CC[C@@H]([C@](C)(N)CO)C2 [(2S, 2’R)-5]
- ED50 (lymphopenia; Mus musculus, read-out: Mouse Lymphopenia ED50): > 5 mg/kg
- Mouse Lymphopenia ED50 (lymphopenia): not active

SMILES: CCCCCCCCc1ccc2c(c1)CC[C@H]([C@](C)(N)COP(=O)(O)O)C2 [(2S, 2’S)-6]
- S1P1/S1P3 selectivity (hS1P1 [1]; Gi assay): great S1P1/S1P3 selectivity
- EC50 S1P1 (hS1P1 [1]): significantly less active
- EC50 S1P3 (human S1P3): no activity
- EC50 S1P1 (hS1P1 [2]): not active

SMILES: CCCCCCCCc1ccc2c(c1)CC[C@@H]([C@@](C)(N)COP(=O)(O)O)C2 [(2R, 2’R)-6]
- EC50 S1P1 (hS1P1 [2]): very active

SMILES: CCCCCCCCc1ccc(CC[C@@](N)(CO)COP(=O)(O)O)cc1 [(R)-FTY720-P, reference compound]
- EC50 S1P3 (human S1P3): not active
- EC50 S1P1 (hS1P1 [2]): not active

SMILES: CCCCCCCCc1ccc2c(c1)CC[C@H]([C@@](C)(N)CO)C2 [(2R, 2’S)-5, (−)-(R)-2-amino-2-((S)-6-octyl-1,2,3,4-tetrahydronaphthalen-2-yl) propan-1-ol]
- duration of sustained lymphopenia (lymphopenia; 1 mg/kg dose): one-week

SMILES: CCCCCCCCc1ccc2c(c1)CC[C@H]([C@](C)(N)CO)C2 [(2S, 2’S)-5]
- Mouse Lymphopenia ED50 (lymphopenia): not active

SMILES: CCCCCCCCc1ccc2c(c1)CC[C@@H](C(N)(CO)CO)C2 [(2’R)-3]
- duration of sustained lymphopenia (lymphopenia; 2 mg/kg dose): 72 h

SMILES: CCCCCCCCc1ccc2c(c1)CC[C@H]([C@@](C)(N)COP(=O)(O)O)C2 [(2R, 2’S)-6]
- selectivity of S1P1 over S1P3 (hS1P1 [2]; Gq assay, compared to FTY720): moderate selectivity
- EC50 S1P1 (hS1P1 [2]): very active
